Assay results as given in ChEMBL document CHEMBL4145598, “Discovery and Development of 8-Substituted Cycloberberine Derivatives as Novel Antibacterial Agents against MRSA” (ACS Med Chem Lett, 2018).
Calls of active or inactive are those of the source. The rule behind the calls is not given here.

Columns and labels:
Staphylococcus aureus [1] = experiment: Antimicrobial activity against methicillin-sensitive Staphylococcus aureus ATCC 29213 after 18 hrs by agar dilution assay; assay type: functional; conditions: ATCC 29213, 18 h
Staphylococcus aureus [2] = experiment: Antimicrobial activity against methicillin-sensitive Staphylococcus aureus isolate 15 after 18 hrs by agar dilution assay; assay type: functional; conditions: isolate 15, 18 h
Staphylococcus aureus [3] = experiment: Antimicrobial activity against methicillin-sensitive Staphylococcus aureus isolate 13-17 after 18 hrs by agar dilution assay; assay type: functional; conditions: isolate 13-17, 18 h
Staphylococcus aureus [4] = experiment: Antimicrobial activity against methicillin-sensitive Staphylococcus aureus isolate 13-19 after 18 hrs by agar dilution assay; assay type: functional; conditions: isolate 13-19, 18 h
Staphylococcus aureus [5] = experiment: Antimicrobial activity against methicillin-sensitive Staphylococcus aureus isolate 13-20 after 18 hrs by agar dilution assay; assay type: functional; conditions: isolate 13-20, 18 h
Staphylococcus aureus [6] = experiment: Antimicrobial activity against methicillin-sensitive Staphylococcus aureus isolate 13-21 after 18 hrs by agar dilution assay; assay type: functional; conditions: isolate 13-21, 18 h
[7] = tested on: Staphylococcus epidermidis; experiment: Antimicrobial activity against methicillin-sensitive Staphylococcus epidermidis ATCC 12228 after 18 hrs by agar dilution assay; assay type: functional; conditions: ATCC 12228, 18 h
[8] = tested on: Staphylococcus epidermidis; experiment: Antimicrobial activity against methicillin-sensitive Staphylococcus epidermidis isolate 13-1 after 18 hrs by agar dilution assay; assay type: functional; conditions: isolate 13-1, 18 h
[9] = tested on: Staphylococcus saprophyticus; experiment: Antimicrobial activity against Staphylococcus saprophyticus ATCC 15305 after 18 hrs by agar dilution assay; assay type: functional; conditions: ATCC 15305, 18 h
Staphylococcus hominis = experiment: Antimicrobial activity against Staphylococcus hominis ATCC 35982 after 18 hrs by agar dilution assay; assay type: functional; conditions: ATCC 35982, 18 h
Staphylococcus aureus [10] = experiment: Antimicrobial activity against methicillin-resistant Staphylococcus aureus ATCC 33591 after 18 hrs by agar dilution assay; assay type: functional; conditions: ATCC 33591, 18 h
In short: (§1)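 Drug-resistant S. aureus (MRSA/VISA) panel. It includes ATCC reference strains and clinical isolates from patients in Chinese hospitals. MIC was determined by standard methods and reported in μg/mL, with levofloxacin as the reference drug.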

Staphylococcus aureus [11] = experiment: Antimicrobial activity against methicillin-resistant Staphylococcus aureus isolate 13-18 after 18 hrs by agar dilution assay; assay type: functional; conditions: isolate 13-18, 18 h; in short: as §1
Staphylococcus aureus [12] = experiment: Antimicrobial activity against methicillin-resistant Staphylococcus aureus isolate 13-23 after 18 hrs by agar dilution assay; assay type: functional; conditions: isolate 13-23, 18 h; in short: as §1
Staphylococcus aureus [13] = experiment: Antimicrobial activity against methicillin-resistant Staphylococcus aureus isolate 12-3 after 18 hrs by agar dilution assay; assay type: functional; conditions: isolate 12-3, 18 h; in short: as §1
Staphylococcus aureus [14] = experiment: Antimicrobial activity against methicillin-resistant Staphylococcus aureus isolate 12-8 after 18 hrs by agar dilution assay; assay type: functional; conditions: isolate 12-8, 18 h; in short: as §1
Staphylococcus aureus [15] = experiment: Antimicrobial activity against methicillin-resistant Staphylococcus aureus isolate 12-13 after 18 hrs by agar dilution assay; assay type: functional; conditions: isolate 12-13, 18 h; in short: as §1
Staphylococcus aureus [16] = experiment: Antimicrobial activity against methicillin-resistant Staphylococcus aureus isolate 12-16 after 18 hrs by agar dilution assay; assay type: functional; conditions: isolate 12-16, 18 h; in short: as §1
Staphylococcus aureus [17] = experiment: Antimicrobial activity against methicillin-resistant Staphylococcus aureus ATCC-BAA-1708 after 18 hrs by agar dilution assay; assay type: functional; conditions: ATCC-BAA-1708, 18 h; in short: as §1
Staphylococcus aureus [18] = experiment: Antimicrobial activity against vancomycin-intermediate Staphylococcus aureus ATCC 700698 after 18 hrs by agar dilution assay; assay type: functional; conditions: ATCC 700698, 18 h
In short: (§2)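 MICs in μg/mL against drug-resistant S. aureus (MRSA/VISA) by standard methods, with levofloxacin as the reference drug. ATCC strains were used.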

Staphylococcus aureus [19] = experiment: Antimicrobial activity against vancomycin-intermediate Staphylococcus aureus ATCC 700699 after 18 hrs by agar dilution assay; assay type: functional; conditions: ATCC 700699, 18 h; in short: as §2
[20] = Stability in Sprague-Dawley rat blood assessed as parent compound remaining at […] after 420 mins by LC-MS/MS analysis; assay type: ADME, tissue-based; conditions: read-out: Stability
[21] = Cytotoxicity against human A549 cells assessed as decrease in cell viability after 24 hrs by MTT assay; assay type: cell-based
In short: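 A549 cells were treated with compound at a series of concentrations for 24 h, and viability was read by MTT assay. Controls received 0.4% (v/v) DMSO. CC50 is given in μg/mL.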

DNA = experiment: Binding affinity to Escherichia coli DH5-alpha supercoiled pET-32a DNA assessed as conversion of closed circular form to open circular form of DNA at 61.5 to 492 ug/ml after 4 hrs by agarose gel electrophoresis; assay type: nucleic-acid assay
In short: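 Supercoiled pET-32a plasmid DNA was incubated with compound at increasing concentrations for 4 h at 37 °C under physiological conditions. DNA forms were resolved by agarose gel electrophoresis.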

SMILES | MIC (Staphylococcus aureus [1]) [µg/mL] | MIC (Staphylococcus aureus [2]) [µg/mL] | MIC (Staphylococcus aureus [3]) [µg/mL] | MIC (Staphylococcus aureus [4]) [µg/mL] | MIC (Staphylococcus aureus [5]) [µg/mL] | MIC (Staphylococcus aureus [6]) [µg/mL] | MIC [7] [µg/mL] | MIC [8] [µg/mL] | MIC [9] [µg/mL] | MIC (Staphylococcus hominis) [µg/mL] | MIC (Staphylococcus aureus [10]) [µg/mL] | MIC (Staphylococcus aureus [11]) [µg/mL] | MIC (Staphylococcus aureus [12]) [µg/mL] | MIC (Staphylococcus aureus [13]) [µg/mL] | MIC (Staphylococcus aureus [14]) [µg/mL] | MIC (Staphylococcus aureus [15]) [µg/mL] | MIC (Staphylococcus aureus [16]) [µg/mL] | MIC (Staphylococcus aureus [17]) [µg/mL] | MIC (Staphylococcus aureus [18]) [µg/mL] | MIC (Staphylococcus aureus [19]) [µg/mL] | further results
COc1ccc2c(c[n+]3c4c2ccc2c5c(cc(c24)CC3)OCO5)c1OCC(=O)C12CC3CC(CC(C3)C1)C2.[Br-] | 4 | 2 | 2 | 4 | 4 | 2 | 2 | 2 | 2 | 2 | 2 | 4 | 2 | 4 | 4 | 4 | 2 | 4 | 8 | 8 | remaining at 7 h [20]: 58%; CC50 at 24 h [21]: 2 µg/mL
COc1ccc2c(c[n+]3c4c2ccc2c5c(cc(c24)CC3)OCO5)c1OC(C)=O.[Cl-] | 1 | 2 | 1 | 8 | 2 | 4 | 1 | 2 | 4 | 2 | 4 | 1 | 2 | 4 | 8 | 4 | 2 | 8 | 16 | 32 | CC50 at 24 h [21]: > 33.6 µg/mL
COc1ccc2c(c[n+]3c4c2ccc2c5c(cc(c24)CC3)OCO5)c1N.[Cl-] | 4 | 4 | 4 | 8 | 4 | 8 | 8 | 8 | 8 | 8 | 4 | 8 | 8 | 8 | 4 | 4 | 4 | 4 | 64 | 4 | –
COc1ccc2c(c[n+]3c4c2ccc2c5c(cc(c24)CC3)OCO5)c1OCC(=O)c1ccc(C(F)(F)F)cc1.[Br-] | > 64 | > 64 | > 64 | > 64 | > 64 | > 64 | > 64 | > 64 | > 64 | > 64 | > 64 | > 64 | > 64 | > 64 | > 64 | > 64 | > 64 | > 64 | > 64 | > 64 | –
COc1ccc2c(c[n+]3c4c2ccc2c5c(cc(c24)CC3)OCO5)c1O.[Cl-] | 0.25 | 4 | 0.25 | 0.5 | 0.25 | 0.5 | 0.5 | 0.5 | > 64 | 0.5 | 0.25 | 0.25 | 0.25 | 0.25 | 0.5 | 1 | 0.5 | 0.5 | 0.5 | 0.25 | –
COc1ccc2c(c[n+]3c4c2ccc2c5c(cc(c24)CC3)OCO5)c1NC(=O)c1cc(C)n(C)n1.[Cl-] | 16 | 16 | 16 | 8 | 8 | 16 | 32 | > 64 | > 64 | > 64 | 64 | 32 | 8 | 32 | 32 | 16 | 16 | 16 | > 64 | 4 | –
COc1ccc2c(c[n+]3c4c2ccc2c5c(cc(c24)CC3)OCO5)c1NC(=O)CC1CCCC1.[Cl-] | 8 | 8 | 8 | 8 | 8 | 8 | 8 | 8 | 32 | 8 | 8 | 8 | 8 | 8 | 8 | 16 | 8 | 4 | 64 | 4 | –
COc1ccc2c(c[n+]3c4c2ccc2c5c(cc(c24)CC3)OCO5)c1NC(=O)c1csnn1.[Cl-] | 2 | 4 | 2 | 2 | 2 | 2 | 4 | 2 | 4 | 2 | 2 | 2 | 2 | 2 | 2 | 4 | 2 | 2 | 16 | 8 | remaining at 7 h [20]: 57.2%; CC50 at 24 h [21]: 16.1 µg/mL; Activity (DNA): Active
COc1ccc2c(c[n+]3c4c2ccc2c5c(cc(c24)CC3)OCO5)c1OCC(=O)c1ccccc1OC(F)(F)F.[Br-] | 8 | 16 | 8 | 8 | 8 | 8 | 4 | 16 | 4 | 4 | 8 | 8 | 8 | 16 | 8 | 4 | 4 | 32 | > 64 | > 64 | –
COc1ccc2c(c[n+]3c4c2ccc2c5c(cc(c24)CC3)OCO5)c1OCC(=O)C(C)(C)C.[Br-] | 32 | 64 | 32 | 32 | 32 | 32 | 32 | 32 | 32 | 16 | 32 | 32 | 32 | 32 | 64 | 32 | 32 | 32 | > 64 | > 64 | –
CCC(=O)COc1c(OC)ccc2c1c[n+]1c3c2ccc2c4c(cc(c23)CC1)OCO4.[Br-] | > 64 | > 64 | > 64 | > 64 | > 64 | > 64 | > 64 | > 64 | > 64 | > 64 | > 64 | > 64 | > 64 | > 64 | > 64 | > 64 | > 64 | > 64 | > 64 | > 64 | –
